These results are taken from ChEMBL document CHEMBL1157342, “Isolation of gelsedine-type indole alkaloids from Gelsemium elegans and evaluation of the cytotoxic activity of gelsemium alkaloids for A431 epidermoid carcinoma cells” (J Nat Prod, 2006).

The subject of this test is A-431. The test can be described thus: Cytotoxicity against human A431 cells after 48 hrs by trypan blue test. Format: functional, cell-based. As to conditions: A-431, 48 h. The method, boiled down:
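A431 human epidermoid carcinoma cells were grown at 5% CO2, 37 °C, seeded in 12-well plates at 1 × 10^5 cells/well and treated at semiconfluence (about 5 × 10^5 cells/well). DMSO stocks (100 mM) were diluted in serum-free RPMI-1640 to 10 nM–100 µM final, with DMSO below 0.1%. After 48 h, cells were counted in a Bürker-Türk chamber with trypan blue. Survival was expressed as % of untreated control. EC50 was taken from three independent experiments, mean ± SEM.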

Regarding `C/C=C1\CN(C)[C@H]2C[C@@]3(C(=O)N(OC)c4cc(OC)ccc43)[C@H]3C[C@@H]1[C@@H]2CO3`, the EC50 – broadly, the concentration giving half of the maximal effect – was above 100 µM.
The figure for `CCC1=N[C@H]2C[C@@]3(C(=O)N(OC)c4ccccc43)[C@@H]3OC[C@H]2[C@H]1[C@H]3O` is above 100 µM.
In turn, `CCC1=N[C@H]2C[C@@]3(C(=O)N(OC)c4ccccc43)[C@@H]3OC[C@H]2[C@H]1[C@H]3OC(C)=O` had an EC50 of 0.25 µM.
The figure for `C/C=C1\CN2[C@H]3Cc4c([nH]c5ccccc45)[C@@H]2C[C@@H]1C3(CO)C(=O)OC` (some centres undefined) is above 100 µM; for `CCC1=N[C@H]2C[C@@]3(C(=O)N(OC)c4ccccc43)[C@@H]3OC[C@H]2[C@@]1(O)[C@H]3OC(C)=O` it is 36 µM; for `CCC1=N[C@H]2C[C@@]3(C(=O)N(OC)c4cc(OC)ccc43)[C@@H]3OC[C@H]2[C@H]1[C@H]3O` it is above 100 µM.
The figure for `CCC1=N[C@H]2C[C@@]3(C(=O)N(OC)c4ccccc43)[C@@H]3OC[C@H]2[C@@]1(O)[C@H]3O` is 1.3 µM; for `CC[C@H]1N[C@H]2C[C@@]3(C(=O)N(OC)c4ccccc43)[C@H]3C[C@@H]1[C@@H]2CO3` [GELSEDINE] it is 0.35 µM; for `CC[C@H]1N[C@H]2C[C@@]3(C(=O)N(OC)c4cc(OC)ccc43)[C@H]3C[C@@H]1[C@@H]2CO3` [GELSEMICINE] it is 0.75 µM.
The compound `C=C[C@]12CN(C)[C@@H]3[C@H]4CO[C@H](C[C@H]41)[C@]1(C(=O)Nc4ccccc41)[C@@H]32` [GELSEMINE] came in with an EC50 above 100 µM.
For `CCC(=O)[C@]12N[C@H]3C[C@@]4(C(=O)N(OC)c5ccccc54)[C@H](OC[C@H]31)[C@@H]2O` [GELSEMOXONINE] the value was above 100 µM; for `CCC1=N[C@H]2C[C@@]3(C(=O)N(OC)c4ccccc43)[C@H]3C[C@@H]1[C@@H]2CO3` [GELSENICINE], 37 µM; for `C/C=C1\CN(C)[C@H]2C[C@@]3(C(=O)N(OC)c4ccccc43)[C@H]3C[C@@H]1[C@@H]2CO3` [HUMANTENINE], above 100 µM.
The compound `C=C[C@@]12CN(C)[C@H]3C[C@]14C(=Nc1ccccc14)[C@@H]1C[C@@H]2[C@@H]3CO1` [KOUMINE] returned an EC50 above 100 µM.
